Reference: ChEMBL document CHEMBL1124933, “Benzodiazepine receptor binding activity of 8-substituted-9-(3-substituted-benzyl)-6-(dimethylamino)-9H-purines” (J Med Chem, 1990)
pIC50: −log10 of the molar value.

Experiments:
[1] = biological target: GABA-A receptor; anion channel; assay: Inhibition of specific binding of 1.5 nM [3H]diazepam to rat brain benzodiazepine receptors
Rattus norvegicus = assay: Percent change in Geller-Seifter conflict schedule was determined in Long-Evans rats after (po) administration of gavage of 25 mg/kg; assay type: functional
Summary of the method: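 Long-Evans rats on a modified Geller-Seifter operant conflict schedule, with conflict-period responding scored. Compounds given by oral gavage as a 0.5% methylcellulose suspension at 25 mg/kg. Chlordiazepoxide reference given at 20 mg/kg.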

SMILES	pIC50 [1]	Change (Rattus norvegicus)
CN(C)c1ncnc2c1nc(Br)n2Cc1cccc(NS(C)(=O)=O)c1	5.82	
CN(C)c1ncnc2c1nc(O)n2Cc1cccc(NC=O)c1	6.89	-15%
CNc1nc2c(N(C)C)ncnc2n1Cc1cccc(NC=O)c1	6.44	
CN(C)c1ncnc2c1nc(O)n2Cc1cccc(N)c1	5.74	
CN(C)c1ncnc2c1ncn2Cc1cccc(NC=O)c1	7.47	-2%
COC(=O)Nc1cccc(Cn2c(Br)nc3c(N(C)C)ncnc32)c1	5.28	
COc1nc2c(N(C)C)ncnc2n1Cc1cccc(N)c1	6.00	13%
CNc1nc2c(N(C)C)ncnc2n1Cc1cccc(N)c1	5.14	
CN(C)c1ncnc2c1nc(Br)n2Cc1cccc(NC=O)c1	7.96	9%
CC(=O)Nc1cccc(Cn2c(Br)nc3c(N(C)C)ncnc32)c1	6.08	3%
CN(C)c1ncnc2c1nc(Br)n2Cc1cccc(NC(N)=O)c1	7.60	9%
CN(C)c1ncnc2c1nc(Br)n2Cc1cccc(NC(=O)c2ccccc2)c1	5.10	

Now from value to compound, other results behind:

pIC50 [1]	SMILES	Change (Rattus norvegicus)
6.96	CN(C)c1ncnc2c1nc(N(C)C)n2Cc1cccc(NC=O)c1	0%
4.77	CNc1nc2c(N(C)C)ncnc2n1Cc1ccccc1	
6.72	CN(C)c1ncnc2c1nc(Cl)n2Cc1cccc(N)c1	15%
5.24	CN(C)c1ncnc2c1nc(N(C)C)n2Cc1ccccc1	
5.27	COc1nc2c(N(C)C)ncnc2n1Cc1ccccc1	
6.22	CN(C)c1ncnc2c1nc(N(C)C)n2Cc1cccc(N)c1	-3%
5.07	Cc1nc2c(N(C)C)ncnc2n1Cc1ccccc1	
6.96	CN(C)c1ncnc2c1nc(Br)n2Cc1cccc(N)c1	2%
5.52	CN(C)c1ncnc2c1nc(Br)n2Cc1ccccc1	
